From ChEMBL document CHEMBL1125525, “5'-Azido-delta 8-THC: a novel photoaffinity label for the cannabinoid receptor” (1992) come the findings set out here.

What all share (type): functional
For experiment [1], the system named is Mus musculus. In words: Induction of ring immobility (catalepsy), measured by in vivo administration of drug in mouse. An outline of the steps:
(§1)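 Male ICR mice dosed intravenously; same animals scored for decreased locomotor activity (sedation), ring immobility (catalepsy), hypothermia and tail-flick antinociception. Dose-response data analysed by ANOVA; ED50 (mg/kg) with 95% confidence limits as potency, maximum effect as efficacy: percent inhibition of locomotion, change in °C for hypothermia, percent immobility for catalepsy, percent maximum possible effect on tail-flick latency.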

Experiment [2] relates to Mus musculus. As to the kind of experiment: Compound was evaluated by in vivo administration for Percent inhibition of locomotion in mice. The method in brief: as §1
Experiment [3] is filed under the species Mus musculus. As to the kind of experiment: Percent inhibition measured in terms of the maximum possible effect (MPE)on latency by mouse tail-flick assay. An outline of the steps: as §1
In general terms: Hot-plate and tail-flick tests time the reaction to a heat stimulus.

For experiment [4], the system named is Mus musculus. In words: Compound was evaluated by in vivo administration for its ability to produce sedation. An outline of the steps:
as §1

Experiment [5] deals with Mus musculus. As to the kind of experiment: Compound was evaluated by in vivo administration for its ability to produce hypothermia (change in temperature). An outline of the steps:
as §1

The species named for experiment [6] is Mus musculus. As to the kind of experiment: Antinociception measured in terms of the maximum possible effect (MPE)on latency by mouse tail-flick assay. An outline of the steps:
as §1

The test system of experiment [7] is Mus musculus. In words: Compound was evaluated by in vivo administration for percent inhibition of locomotion in mice. The method in brief:
as §1

In the case of `CC1=CC[C@@H]2[C@@H](C1)c1c(O)cc(CCCCCN=[N+]=[N-])cc1OC2(C)C`, the ED50 (commonly the dose at which the effect has come halfway, by size or by number of responders) came out at 0.8 mg/kg in the experiment with Mus musculus [1], 0.2 mg/kg in the experiment with Mus musculus [4], 0.8 mg/kg with Mus musculus [5] and 0.1 mg/kg in the experiment listed under Mus musculus [6]. In the experiment on Mus musculus [1], this compound showed an Immobility of 57%. Moreover, the results for the Inhibition in the experiment with Mus musculus [2] and in the experiment listed under Mus musculus [3] were 73% and 100%, respectively.
`CCCCCc1cc(O)c2c(c1)OC(C)(C)[C@@H]1CC=C(C)C[C@@H]21` [DELTA-8-TETRAHYDROCANNABINOL]: the values for the ED50 in the experiment on Mus musculus [1], in the experiment with Mus musculus [4] and in the experiment filed under Mus musculus [6] were 5.2 mg/kg, 1.9 mg/kg and 1.5 mg/kg, respectively. The compound further returned an Immobility in the experiment with Mus musculus [1] of 58%. Further, the Inhibition (in general, how much of the control response was suppressed) in the experiment on Mus musculus [7] worked out at 79%; in the experiment listed under Mus musculus [3], 100%.
